# Reference: ChEMBL document CHEMBL1157634, “Differential binding of phenothiazine urea derivatives to wild-type human cholinesterases and butyrylcholinesterase mutants” (Bioorg Med Chem, 2010)
# The source made the active and inactive calls. The calls are words filed in the database; no cut-off is given here.
# Tests used:
# Acetylcholinesterase [1] = target: T1, Acetylcholinesterase (Homo sapiens, UniProt P22303); experiment: Inhibition of human recombinant AChE by modified Ellman's spectrophotometric method
# T1 sequence (P22303 whole entry): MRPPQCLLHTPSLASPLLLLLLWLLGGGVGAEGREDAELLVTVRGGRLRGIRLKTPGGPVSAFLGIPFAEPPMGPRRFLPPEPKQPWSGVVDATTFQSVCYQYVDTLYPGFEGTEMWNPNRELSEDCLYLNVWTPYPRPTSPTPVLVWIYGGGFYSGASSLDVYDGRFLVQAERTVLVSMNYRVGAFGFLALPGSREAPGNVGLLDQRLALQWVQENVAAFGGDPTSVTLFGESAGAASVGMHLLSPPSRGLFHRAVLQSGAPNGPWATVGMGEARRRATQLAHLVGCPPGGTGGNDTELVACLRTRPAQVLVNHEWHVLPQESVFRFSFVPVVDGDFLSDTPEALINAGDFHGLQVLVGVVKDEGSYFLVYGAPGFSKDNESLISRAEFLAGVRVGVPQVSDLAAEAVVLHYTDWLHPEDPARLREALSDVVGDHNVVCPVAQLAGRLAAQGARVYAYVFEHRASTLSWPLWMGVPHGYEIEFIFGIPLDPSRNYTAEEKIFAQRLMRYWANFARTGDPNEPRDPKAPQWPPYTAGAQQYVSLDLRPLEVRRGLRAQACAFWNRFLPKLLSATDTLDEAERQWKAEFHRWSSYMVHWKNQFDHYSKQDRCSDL
# Cholinesterase [2] = target: T2, Cholinesterase (Homo sapiens, UniProt P06276); experiment: Inhibition of human plasma BuChE by modified Ellman's spectrophotometric method; assay type: cell-free
# T2 sequence (P06276 whole entry): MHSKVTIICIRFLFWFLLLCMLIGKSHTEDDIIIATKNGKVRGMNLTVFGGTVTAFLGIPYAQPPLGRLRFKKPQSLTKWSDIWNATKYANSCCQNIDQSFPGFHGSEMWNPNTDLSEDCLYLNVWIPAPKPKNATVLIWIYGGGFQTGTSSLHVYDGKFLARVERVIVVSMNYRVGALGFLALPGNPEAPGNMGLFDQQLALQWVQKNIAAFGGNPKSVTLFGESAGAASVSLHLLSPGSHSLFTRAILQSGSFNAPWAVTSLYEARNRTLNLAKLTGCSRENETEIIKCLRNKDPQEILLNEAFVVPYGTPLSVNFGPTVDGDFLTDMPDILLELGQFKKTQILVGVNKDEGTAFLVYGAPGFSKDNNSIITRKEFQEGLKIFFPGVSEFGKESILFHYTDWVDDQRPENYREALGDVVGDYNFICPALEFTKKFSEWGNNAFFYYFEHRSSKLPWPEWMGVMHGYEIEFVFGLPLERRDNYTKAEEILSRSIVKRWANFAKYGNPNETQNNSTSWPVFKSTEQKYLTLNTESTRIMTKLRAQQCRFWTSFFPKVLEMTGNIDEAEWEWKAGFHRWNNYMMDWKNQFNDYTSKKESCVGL
# How it was run: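 Purified human plasma BuChE (~0.05 units in 0.1% gelatin) in DTNB buffer at pH 8.0, 23 °C, read at 412 nm. Inhibitors first screened in 1:10 serial dilutions in 50% acetonitrile. Lineweaver–Burk plots used butyrylthiocholine 3 × 10^-5–1.6 × 10^-4 M without inhibitor and at two inhibitor concentrations. Ki taken as the x-intercept of the slope replot. Runs generally at least in triplicate and averaged.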
# Homo sapiens [3] = organism: Homo sapiens; experiment: Inhibition of human BuChE Y332A mutant assessed as residual activity at 500 nM by modified Ellman's spectrophotometric method relative to control
# How it was run: (§1)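 Recombinant human BuChE mutants (D70G, F329A, Y332A), with wild-type BuChE for comparison, tested by modified Ellman assay. Buffered DTNB (usually pH 8.0), 23 °C, single butyrylthiocholine concentration of 1.6 × 10^-4 M final. Inhibitor added in 50% aqueous acetonitrile (final 1.67% v/v). Rate read at 412 nm every 5 s for 1 min.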
# Homo sapiens [4] = organism: Homo sapiens; experiment: Inhibition of human BuChE D70G mutant at 50 nM by modified Ellman's spectrophotometric method; how it was run: as §1
# Cholinesterase [5] = target: T2, Cholinesterase; conditions: 1.8 uM
# Acetylcholinesterase [6] = target: T1, Acetylcholinesterase; experiment: Inhibition of human AChE at 1.8 uM by Michaelis-Menten analysis in presence of 10 mM acetylthiocholine as substrate
# How it was run: (§2)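 Purified recombinant human AChE (~0.03 units in 0.1% aqueous gelatin) in buffered DTNB (usually pH 8.0) at 23 °C. Fixed enzyme and inhibitor concentrations across acetylthiocholine 0.039–40 mM. Inhibitor added in 50% aqueous acetonitrile (final 1.67% v/v). Hydrolysis rate (ΔA/min) read at 412 nm every 5 s for 1 min. Michaelis–Menten plots of rate versus substrate concentration.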
# Acetylcholinesterase [7] = target: T1, Acetylcholinesterase; experiment: Inhibition of human AChE at 1.8 uM by Michaelis-Menten analysis in presence of 20 mM acetylthiocholine as substrate; how it was run: as §2
# Cholinesterase [8] = target: T2, Cholinesterase; conditions: 1.8 uM; remark: listed apart in the source
# Cholinesterase [9] = target: T2, Cholinesterase; conditions: 500 nM
# Homo sapiens [10] = organism: Homo sapiens; experiment: Inhibition of human BuChE F329A mutant at 500 nM by modified Ellman's spectrophotometric method; how it was run: as §1
# Cholinesterase [11] = target: T2, Cholinesterase; conditions: 50 nM
Structure (SMILES),Ki (Cholinesterase [2]) [µM],Ki (Acetylcholinesterase [1]),other results
NC(=O)N1c2ccccc2Sc2ccccc21,90.8,–,Ki (Acetylcholinesterase [1]; read-out: Ki): 89.3 µM
O=C(NCc1cccc2ccccc12)N1c2ccccc2Sc2ccccc21,0.15,Not Active,–
CCN(CC)CCNC(=O)N1c2ccccc2Sc2ccccc21,0.51,–,Ki (Acetylcholinesterase [1]; read-out: Ki): 16.3 µM
COCCNC(=O)N1c2ccccc2Sc2ccccc21,29.1,Not Active,–
CCCNC(=O)N1c2ccccc2Sc2ccccc21,20.5,Not Active,–
Cc1ccccc1NC(=O)N1c2ccccc2Sc2ccccc21,0.71,Not Active,–
CC(C)N(C(=O)N1c2ccccc2Sc2ccccc21)C(C)C,0.18,Not Active,–
O=C(NCCN1CCCC1)N1c2ccccc2Sc2ccccc21,0.21,–,Ki (Acetylcholinesterase [1]; read-out: Ki): 29.4 µM
O=C(NCCN1CCOCC1)N1c2ccccc2Sc2ccccc21,6.91,Not Active,–
O=C(NC1CCCCC1)N1c2ccccc2Sc2ccccc21,2.81,Not Active,–
CN(C)C(=O)N1c2ccccc2Sc2ccccc21,9.2,–,Ki (Acetylcholinesterase [1]; read-out: Ki): 400 µM
O=C(NCCN1CCCCC1)N1c2ccccc2Sc2ccccc21,0.02,–,Ki (Acetylcholinesterase [1]; read-out: Ki): 0.62 µM
O=C(NC12CC3CC(CC(C3)C1)C2)N1c2ccccc2Sc2ccccc21,0.35,Not Active,–
O=C(Nc1ccc(Cl)cc1)N1c2ccccc2Sc2ccccc21,4.69,Not Active,–
O=C(N1CCOCC1)N1c2ccccc2Sc2ccccc21,7.1,Not Active,–
O=C(NC1CC1)N1c2ccccc2Sc2ccccc21,42.5,Not Active,–
CCCCNC(=O)N1c2ccccc2Sc2ccccc21,24.7,Not Active,–
CCN(CC)C(=O)N1c2ccccc2Sc2ccccc21,1.05,Not Active,–
O=C(NC1CCCC1)N1c2ccccc2Sc2ccccc21,2.99,Not Active,–

Structure (SMILES),Ki (Cholinesterase [2]) [µM],Ki (Acetylcholinesterase [1]),other results
CN1CCN(C(=O)N2c3ccccc3Sc3ccccc32)CC1,17.1,Not Active,–
O=C(NC1CCC1)N1c2ccccc2Sc2ccccc21,10,Not Active,–
Cc1ccc(NC(=O)N2c3ccccc3Sc3ccccc32)cc1,12.1,Not Active,–
O=C(Nc1ccccc1)N1c2ccccc2Sc2ccccc21,0.31,Not Active,–
CCNC(=O)N1c2ccccc2Sc2ccccc21,35,–,Ki (Acetylcholinesterase [1]; read-out: Ki): 1450 µM
O=C(N1CCCCC1)N1c2ccccc2Sc2ccccc21,1.56,Not Active,–
CC(C)(C)CNC(=O)N1c2ccccc2Sc2ccccc21,2.66,Not Active,–
CN(CCCNC(=O)N1c2ccccc2Sc2ccccc21)c1ccccc1,0.25,Not Active,–
CNC(=O)N1c2ccccc2Sc2ccccc21,18.3,–,Ki (Acetylcholinesterase [1]; read-out: Ki): 9.36 µM
CCCN(CCC)C(=O)N1c2ccccc2Sc2ccccc21,0.43,Not Active,–
O=C(NCCCN1CCOCC1)N1c2ccccc2Sc2ccccc21,7.86,Not Active,–
O=C(NCc1ccccc1)N1c2ccccc2Sc2ccccc21,4.45,Not Active,–
CC(C)(C)NC(=O)N1c2ccccc2Sc2ccccc21,10.6,Not Active,–
O=C(N1CCCC1)N1c2ccccc2Sc2ccccc21,0.56,Not Active,–
COc1ccc(NC(=O)N2c3ccccc3Sc3ccccc32)cc1,9.63,Not Active,–
O=C(NCCc1ccccc1)N1c2ccccc2Sc2ccccc21,0.19,Not Active,–
CC(C)NC(=O)N1c2ccccc2Sc2ccccc21,3.41,–,Ki (Acetylcholinesterase [1]; read-out: Ki): 691 µM
CC(C)N(CCNC(=O)N1c2ccccc2Sc2ccccc21)C(C)C,0.009,–,Activity (Homo sapiens [3]): 50%; inhibition (Homo sapiens [4]): inactive; Ki (Acetylcholinesterase [1]; read-out: Ki): 0.81 µM; inhibition (Cholinesterase [5]): inactive; inhibition (Acetylcholinesterase [6]): Active; inhibition (Acetylcholinesterase [7]): inactive; inhibition (Cholinesterase [8]): Active; inhibition (Cholinesterase [9]): Active; inhibition (Homo sapiens [10]): Active; inhibition (Cholinesterase [11]): 50%
